Results taken from ChEMBL document CHEMBL1806369, “Carbonic anhydrase I and II activation with mono- and dihalogenated histamine derivatives” (Bioorg Med Chem Lett, 2011).

Assays:
[1] = molecular target: Carbonic anhydrase 1 (Homo sapiens) (UniProt P00915); test: Activation of human cytosolic carbonic anhydrase 1 preincubated for 15 mins by stopped-flow CO2 hydration assay
Outline: (§1)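 Initial velocity taken from at least six traces of the first 5–10% of reaction per activator, with uncatalyzed rates measured identically and subtracted. Activator stocks 10 mM in distilled-deionized water, diluted with water down to 0.1 nM. Enzyme and activator preincubated 15 min at room temperature before assay.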

[2] = molecular target: Carbonic anhydrase 2 (Homo sapiens) (UniProt P00918); test: Activation of human cytosolic carbonic anhydrase 2 preincubated for 15 mins by stopped-flow CO2 hydration assay; outline: as §1

Carbonic anhydrase 1 (Homo sapiens), sequence (P00915 2-261 limits assumed): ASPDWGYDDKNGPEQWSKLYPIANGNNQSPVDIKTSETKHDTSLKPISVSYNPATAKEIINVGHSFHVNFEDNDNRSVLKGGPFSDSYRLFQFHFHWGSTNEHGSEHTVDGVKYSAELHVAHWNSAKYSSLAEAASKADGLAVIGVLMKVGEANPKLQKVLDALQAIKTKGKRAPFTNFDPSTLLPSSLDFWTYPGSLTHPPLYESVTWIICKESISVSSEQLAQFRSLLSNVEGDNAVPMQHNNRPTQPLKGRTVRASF

Compound	KA [1]	KA [2]
CC(C)(C)OC(=O)NCCc1nc[nH]c1Cl	16.5 µM	24.8 µM
NCCc1nc[nH]c1I	0.0007 µM	0.001 µM
CC(C)(C)OC(=O)NCCc1nc(Cl)[nH]c1Cl	5.4 µM	50.2 µM
NCCc1nc(Br)[nH]c1Br	0.015 µM	0.096 µM
NCCc1nc[nH]c1Cl	0.018 µM	0.032 µM
NCCc1nc(I)[nH]c1I	0.0009 µM	0.065 µM
CC(C)(C)OC(=O)NCCc1nc[nH]c1I	12.1 µM	36.7 µM
CC(C)(C)OC(=O)NCCc1nc[nH]c1Br	13.3 µM	28.5 µM
NCCc1nc(Cl)[nH]c1Cl	0.021 µM	0.115 µM
NCCc1nc[nH]c1Br	0.012 µM	0.008 µM
CC(C)(C)OC(=O)NCCc1nc(I)[nH]c1I	29.3 µM	13.6 µM
CC(C)(C)OC(=O)NCCc1nc(Br)[nH]c1Br	7.1 µM	44.5 µM
